Data published in ChEMBL document CHEMBL1143294, “Synthesis and antifungal activity of 1,2,3-triazole containing fluconazole analogues” (Bioorg Med Chem Lett, 2009).
In brackets after ≈: the same amount, converted by molar mass.

Tests used:
Candida parapsilosis = experiment: Antimicrobial activity against Candida parapsilosis ATCC 22019 by broth microdilution method; type: functional, organism-based; settings: Lodderomyces parapsilosis
How it was run: (§1)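 Standard broth microdilution following NCCLS guidelines. MIC and IC50 values were determined.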

[1] = system: Trichophyton mentagrophytes; experiment: Antimicrobial activity against Trichophyton mentagrophytes by broth microdilution method; type: functional, organism-based; how it was run: as §1
[2] = Cytotoxicity against human Hep3B cells at 0.001 mg/ml; type: cell-based; settings: hep 3b2
How it was run: (§2)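 Antiproliferative assay in human hepatocellular carcinoma Hep3B and human epithelial carcinoma A431 cells. Compounds were tested across 0.001–1 mg/ml.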

Aspergillus fumigatus = experiment: Antimicrobial activity against Aspergillus fumigatus by broth microdilution method; type: functional, organism-based; how it was run: as §1
A-431 [3] = experiment: Cytotoxicity against human A431 cells at 1 mg/ml; type: cell-based; how it was run: as §2
Candida albicans [4] = experiment: Antimicrobial activity against Candida albicans by broth microdilution method; type: functional, organism-based; how it was run: as §1
Sporothrix schenckii = experiment: Antimicrobial activity against Sporothrix schenckii by broth microdilution method; type: functional, organism-based; how it was run: as §1
[5] = Cytotoxicity against human Hep3B cells; settings: hep 3b2
Cryptococcus neoformans = experiment: Antimicrobial activity against Cryptococcus neoformans by broth microdilution method; type: functional, organism-based; how it was run: as §1
A-431 [6] = experiment: Cytotoxicity against human A431 cells at 1 mg/ml
Candida albicans [7] = experiment: Antimicrobial activity against Candida albicans infected Swiss mouse assessed as reduction of kidney fungal load at 50 mg/kg, po administered once daily for 7 days measured after 9 days; type: functional; design: scale not given: the % may be the effect or the level left
How it was run: (§3)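 Swiss mice received an intravenous Candida albicans challenge, with five mice per group. Test agent was given orally in PEG 200 once a day for 7 days. Mice were sacrificed on day 9, and kidney fungal burden was counted as CFU/g tissue. Results are expressed as % reduction in CFU relative to the untreated control group.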

Candida albicans [8] = experiment: Antimicrobial activity against Candida albicans infected Swiss mouse assessed as reduction of kidney fungal load at 25 mg/kg, po administered once daily for 7 days measured after 9 days; type: functional; design: scale not given: the % may be the effect or the level left; how it was run: as §3
[9] = Cytotoxicity against human Hep3B cells at 0.001 mg/ml; settings: hep 3b2
A-431 [10] = experiment: Cytotoxicity against human A431 cells at 0.001 mg/ml; type: cell-based; how it was run: as §2

| Structure (SMILES) | IC50 (Candida parapsilosis) | MIC (Candida parapsilosis) | IC50 [1] | MIC [1] | Activity [2] | IC50 (Aspergillus fumigatus) | MIC (Aspergillus fumigatus) | Activity (A-431 [3]) | IC50 (Candida albicans [4]) | MIC (Candida albicans [4]) | IC50 (Sporothrix schenckii) | MIC (Sporothrix schenckii) | Activity [5] | IC50 (Cryptococcus neoformans) | MIC (Cryptococcus neoformans) | Activity (A-431 [6]) | Activity (Candida albicans [7]) | Activity (Candida albicans [8]) | Activity [9] | Activity (A-431 [10]) |
| --- | --- | --- | --- | --- | --- | --- | --- | --- | --- | --- | --- | --- | --- | --- | --- | --- | --- | --- | --- | --- |
| C[C@H](CCC(=O)OCc1cn(CC(O)(Cn2cncn2)c2ccc(F)cc2F)nn1)[C@H]1CC[C@H]2[C@@H]3CC[C@@H]4C[C@H](O)CC[C@]4(C)[C@H]3C[C@H](O)[C@]12C (some centres not stated) | 0.38 µg/mL (≈ 0.535 µM) | 0.396 µg/mL (≈ 0.557 µM) | 46.5 µg/mL (≈ 65.4 µM) | > 50 µg/mL | Non-toxic | 6.24 µg/mL (≈ 8.78 µM) | > 50 µg/mL | Toxic | < 0.001 µg/mL | < 0.001 µg/mL | 0.76 µg/mL (≈ 1.07 µM) | 0.84 µg/mL (≈ 1.18 µM) | Non-toxic | < 0.001 µg/mL | 0.01 µg/mL (≈ 0.0141 µM) | Toxic | 38.2% |  |  |  |
| OC(Cn1cncn1)(Cn1ccnn1)c1ccc(F)cc1F (configuration not stated) | 6.83 µg/mL (≈ 22.3 µM) | 12.8 µg/mL (≈ 41.9 µM) | 6.45 µg/mL (≈ 21.1 µM) | 12.2 µg/mL (≈ 39.7 µM) |  | > 50 µg/mL | > 50 µg/mL |  | 0.72 µg/mL (≈ 2.35 µM) | 1.48 µg/mL (≈ 4.83 µM) | 5.77 µg/mL (≈ 18.8 µM) | 10.6 µg/mL (≈ 34.7 µM) |  | 0.03 µg/mL (≈ 0.098 µM) | 0.78 µg/mL (≈ 2.55 µM) |  |  |  |  |  |
| C[Si](C)(C)c1cn(CC(O)(Cn2cncn2)c2ccc(F)cc2F)nn1 (configuration not stated) | 33.1 µg/mL (≈ 87.5 µM) | 44.5 µg/mL (≈ 118 µM) | 8.57 µg/mL (≈ 22.6 µM) | 15.6 µg/mL (≈ 41.1 µM) |  | 43.2 µg/mL (≈ 114 µM) | 49.8 µg/mL (≈ 132 µM) |  | 3.04 µg/mL (≈ 8.03 µM) | 3.26 µg/mL (≈ 8.61 µM) | 3.11 µg/mL (≈ 8.22 µM) | 3.16 µg/mL (≈ 8.35 µM) |  | 1.01 µg/mL (≈ 2.67 µM) | 1.56 µg/mL (≈ 4.12 µM) |  |  |  |  |  |
| CCCCCCCCn1cc(CC(O)(Cn2cncn2)c2ccc(F)cc2F)nn1 (configuration not stated) | 0.002 µg/mL (≈ 0.00478 µM) | 0.01 µg/mL (≈ 0.0239 µM) | 0.249 µg/mL (≈ 0.595 µM) | 0.48 µg/mL (≈ 1.15 µM) | Non-toxic | 0.8 µg/mL (≈ 1.91 µM) | 1.12 µg/mL (≈ 2.68 µM) | Toxic | 0.001 µg/mL (≈ 0.00239 µM) | 0.002 µg/mL (≈ 0.00478 µM) | 0.008 µg/mL (≈ 0.0191 µM) | 0.036 µg/mL (≈ 0.086 µM) | Non-toxic | < 0.006 µg/mL | 0.002 µg/mL (≈ 0.00478 µM) |  | 97.4% | 41.2% |  |  |
| OC(Cc1c[nH]nn1)(Cn1cncn1)c1ccc(F)cc1F (configuration not stated) | 16.8 µg/mL (≈ 55 µM) | 29.1 µg/mL (≈ 95 µM) | 47 µg/mL (≈ 153 µM) | 49 µg/mL (≈ 160 µM) |  | > 50 µg/mL | > 50 µg/mL |  | 2.74 µg/mL (≈ 8.95 µM) | 3.16 µg/mL (≈ 10.3 µM) | 4.43 µg/mL (≈ 14.5 µM) | 12.4 µg/mL (≈ 40.5 µM) |  | 0.69 µg/mL (≈ 2.25 µM) | 3.12 µg/mL (≈ 10.2 µM) |  |  |  |  |  |
| C[C@H](CCC(=O)OCc1cn(CC(O)(Cn2cncn2)c2ccc(F)cc2F)nn1)[C@H]1CC[C@H]2[C@@H]3[C@H](O)C[C@@H]4C[C@H](O)CC[C@]4(C)[C@H]3C[C@H](O)[C@]12C (some centres not stated) | 2.93 µg/mL (≈ 4.03 µM) | 5.15 µg/mL (≈ 7.09 µM) | 8.9 µg/mL (≈ 12.2 µM) | 18.4 µg/mL (≈ 25.3 µM) | Non-toxic | 31.2 µg/mL (≈ 43 µM) | > 50 µg/mL | Toxic | 0.35 µg/mL (≈ 0.482 µM) | 0.442 µg/mL (≈ 0.608 µM) | 11.3 µg/mL (≈ 15.5 µM) | 12.6 µg/mL (≈ 17.3 µM) |  | 0.03 µg/mL (≈ 0.0413 µM) | 0.19 µg/mL (≈ 0.261 µM) | Toxic |  |  | Non-toxic |  |
| CCCCCCc1cn(CC(O)(Cn2cncn2)c2ccc(F)cc2F)nn1 (configuration not stated) | 0.12 µg/mL (≈ 0.307 µM) | 0.39 µg/mL (≈ 0.999 µM) | 2.46 µg/mL (≈ 6.3 µM) | 6.72 µg/mL (≈ 17.2 µM) | Non-toxic | 5 µg/mL (≈ 12.8 µM) | 6.9 µg/mL (≈ 17.7 µM) | Toxic | 0.018 µg/mL (≈ 0.0461 µM) | 0.032 µg/mL (≈ 0.082 µM) | 0.043 µg/mL (≈ 0.11 µM) | 0.14 µg/mL (≈ 0.359 µM) | Non-toxic | < 0.01 µg/mL | 0.02 µg/mL (≈ 0.0512 µM) | Toxic | 95% |  |  |  |
| C[C@@H]1[C@H](O)[C@@H](C)/C=C/C=C/C=C/C=C/C=C/C=C/C=C/[C@H](O[C@@H]2O[C@H](C)[C@@H](O)[C@H](N)[C@@H]2O)C[C@@H]2O[C@](O)(C[C@@H](O)C[C@@H](O)[C@H](O)CC[C@@H](O)C[C@@H](O)CC(=O)O[C@H]1C)C[C@H](O)[C@H]2C(=O)O [AMPHOTERICIN B] |  | 0.12 µg/mL (≈ 0.13 µM) | 0.02 µg/mL (≈ 0.0216 µM) | 0.12 µg/mL (≈ 0.13 µM) | Non-toxic |  | 0.5 µg/mL (≈ 0.541 µM) | Toxic |  | 0.12 µg/mL (≈ 0.13 µM) |  | 0.12 µg/mL (≈ 0.13 µM) |  |  | 0.06 µg/mL (≈ 0.0649 µM) | Toxic |  |  | Non-toxic |  |
| OC(Cn1cncn1)(Cn1cncn1)c1ccc(F)cc1F [FLUCONAZOLE] |  | 1 µg/mL (≈ 3.27 µM) | 0.6 µg/mL (≈ 1.96 µM) | 1 µg/mL (≈ 3.27 µM) | Non-toxic |  | 2 µg/mL (≈ 6.53 µM) | Toxic |  | 0.5 µg/mL (≈ 1.63 µM) |  | 2 µg/mL (≈ 6.53 µM) |  | 0.45 µg/mL (≈ 1.47 µM) | 1 µg/mL (≈ 3.27 µM) |  |  |  | Non-toxic | Toxic |
| CC(=O)N1CCN(c2ccc(OCC3COC(Cn4ccnc4)(c4ccc(Cl)cc4Cl)O3)cc2)CC1 (configuration not stated) [KETOCONAZOLE] | 0.024 µg/mL (≈ 0.0452 µM) | 0.031 µg/mL (≈ 0.0583 µM) | 2.12 µg/mL (≈ 3.99 µM) | 4 µg/mL (≈ 7.53 µM) | Non-toxic | 0.008 µg/mL (≈ 0.0151 µM) | 2 µg/mL (≈ 3.76 µM) | Toxic | 0.001 µg/mL (≈ 0.00188 µM) | 0.002 µg/mL (≈ 0.00376 µM) | 0.026 µg/mL (≈ 0.0489 µM) | 0.031 µg/mL (≈ 0.0583 µM) |  | 0.001 µg/mL (≈ 0.00188 µM) | 0.001 µg/mL (≈ 0.00188 µM) | Toxic |  |  | Non-toxic |  |
